Results on 5 molecules are retold here after ChEMBL document CHEMBL2010788, “Consequences of linker length alteration of the α7 nicotinic acetylcholine receptor (nAChR) agonist, SEN12333” (Bioorg Med Chem Lett, 2012).

Structures are written as SMILES. Calls of active or inactive are those of the source. The rule behind the calls is not given here.

Assay [1] deals with Neuronal acetylcholine receptor; alpha4/beta2 (Rattus norvegicus, UniProt P09483+P12390). Nature of the assay: Displacement of [3H]epibatidine from rat alpha4beta2 nAChR expressed in […] cells after 4 hrs by liquid scintillation counting. Format: cell-based. The essentials:
(§1)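 Competition binding against racemic [³H]epibatidine. Receptor source: membrane homogenates of HEK293 cells stably transfected with the rat nAChR subtype (α3β4, α4β2 or α7). Affinity reported as Ki.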

The target of assay [2] is Neuronal acetylcholine receptor; alpha3/beta4 (Rattus norvegicus, UniProt P04757+P12392). Nature of the assay: Displacement of [3H]epibatidine from rat alpha3beta4 nAChR expressed in […] cells after 4 hrs by liquid scintillation counting. The assay is classed as cell-based. An outline of the steps:
as §1
(In a radioligand displacement assay an active substance lowers the binding of a labelled ligand.)

Assay [3] has as its target T1, Neuronal acetylcholine receptor subunit alpha-7 (Rattus norvegicus, UniProt Q05941). Briefly: Displacement of [3H]epibatidine from rat alpha7 nAChR expressed in […] cells after 4 hrs by liquid scintillation counting. Format: cell-based. An outline of the steps: as §1
The target in assay [4] is Neuronal acetylcholine receptor subunit alpha-7 (Rattus norvegicus) (UniProt Q05941). Briefly: Agonist activity at wild type rat recombinant alpha7 nAChR expressed in Xenopus oocyte at 100 uM by voltage clamp electrophysiology assay. The assay is classed as functional.
Chain of Neuronal acetylcholine receptor subunit alpha-7 (Rattus norvegicus) (Q05941 whole entry): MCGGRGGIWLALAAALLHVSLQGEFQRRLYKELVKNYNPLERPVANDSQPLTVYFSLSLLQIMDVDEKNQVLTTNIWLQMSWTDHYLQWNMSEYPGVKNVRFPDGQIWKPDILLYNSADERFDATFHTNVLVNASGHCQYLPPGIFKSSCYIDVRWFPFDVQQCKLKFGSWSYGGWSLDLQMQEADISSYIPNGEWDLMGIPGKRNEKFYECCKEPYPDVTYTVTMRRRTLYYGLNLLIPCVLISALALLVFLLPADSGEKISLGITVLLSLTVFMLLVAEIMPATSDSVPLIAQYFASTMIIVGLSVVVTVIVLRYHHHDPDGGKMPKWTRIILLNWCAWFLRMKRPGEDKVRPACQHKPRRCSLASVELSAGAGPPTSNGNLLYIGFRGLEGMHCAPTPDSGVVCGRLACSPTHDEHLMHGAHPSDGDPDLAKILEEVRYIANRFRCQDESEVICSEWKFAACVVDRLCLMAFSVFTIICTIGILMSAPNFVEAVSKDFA
Assay [5] has the same target. Nature of the assay: Antagonist activity at wild type rat recombinant alpha7 nAChR expressed in Xenopus oocyte assessed as inhibition of ACh-gated current at 100 uM by voltage clamp electrophysiology assay. Format: functional.
For assay [6] the target is unchanged. Nature of the assay: Partial agonist activity at wild type rat alpha7 nAChR expressed in Xenopus oocyte by voltage clamp electrophysiology assay relative to acetylcholine. Format: functional.
Assay [7] has as its target T1, Neuronal acetylcholine receptor subunit alpha-7. Nature of the assay: Partial agonist activity at wild type rat recombinant alpha7 nAChR expressed in Xenopus oocyte by voltage clamp electrophysiology assay. Format: functional.

Chain of Neuronal acetylcholine receptor; alpha3/beta4 (P04757 whole entry): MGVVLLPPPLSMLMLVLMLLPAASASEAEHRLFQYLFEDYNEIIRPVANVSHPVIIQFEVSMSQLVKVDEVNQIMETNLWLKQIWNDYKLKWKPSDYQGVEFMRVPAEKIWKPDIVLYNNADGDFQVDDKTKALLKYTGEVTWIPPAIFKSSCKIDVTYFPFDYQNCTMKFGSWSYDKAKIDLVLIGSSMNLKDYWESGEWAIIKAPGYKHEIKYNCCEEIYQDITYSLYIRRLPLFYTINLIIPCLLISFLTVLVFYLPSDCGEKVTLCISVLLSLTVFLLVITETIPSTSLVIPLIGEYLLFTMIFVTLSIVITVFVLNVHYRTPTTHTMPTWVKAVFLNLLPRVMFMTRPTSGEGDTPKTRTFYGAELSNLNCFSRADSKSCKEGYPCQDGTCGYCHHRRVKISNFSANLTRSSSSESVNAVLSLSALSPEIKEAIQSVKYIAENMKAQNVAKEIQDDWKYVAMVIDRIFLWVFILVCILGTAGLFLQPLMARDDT
Chain of Neuronal acetylcholine receptor; alpha3/beta4 (P12392 whole entry): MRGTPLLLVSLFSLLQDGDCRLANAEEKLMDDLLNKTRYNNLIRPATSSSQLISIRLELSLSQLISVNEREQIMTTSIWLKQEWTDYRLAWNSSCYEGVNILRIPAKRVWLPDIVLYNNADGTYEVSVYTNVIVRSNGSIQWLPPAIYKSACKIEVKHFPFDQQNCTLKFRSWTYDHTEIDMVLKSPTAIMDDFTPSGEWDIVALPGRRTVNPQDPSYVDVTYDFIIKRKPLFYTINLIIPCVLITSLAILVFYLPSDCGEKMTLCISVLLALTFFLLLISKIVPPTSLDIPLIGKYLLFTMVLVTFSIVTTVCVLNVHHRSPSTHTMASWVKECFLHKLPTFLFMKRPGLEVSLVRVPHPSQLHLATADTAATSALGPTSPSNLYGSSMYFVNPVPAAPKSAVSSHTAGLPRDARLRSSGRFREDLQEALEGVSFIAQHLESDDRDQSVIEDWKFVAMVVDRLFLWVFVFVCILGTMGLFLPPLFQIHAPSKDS
T1 sequence (Q05941 whole entry): as the sequence (Q05941 whole entry) above
Chain of Neuronal acetylcholine receptor; alpha4/beta2 (P09483 whole entry): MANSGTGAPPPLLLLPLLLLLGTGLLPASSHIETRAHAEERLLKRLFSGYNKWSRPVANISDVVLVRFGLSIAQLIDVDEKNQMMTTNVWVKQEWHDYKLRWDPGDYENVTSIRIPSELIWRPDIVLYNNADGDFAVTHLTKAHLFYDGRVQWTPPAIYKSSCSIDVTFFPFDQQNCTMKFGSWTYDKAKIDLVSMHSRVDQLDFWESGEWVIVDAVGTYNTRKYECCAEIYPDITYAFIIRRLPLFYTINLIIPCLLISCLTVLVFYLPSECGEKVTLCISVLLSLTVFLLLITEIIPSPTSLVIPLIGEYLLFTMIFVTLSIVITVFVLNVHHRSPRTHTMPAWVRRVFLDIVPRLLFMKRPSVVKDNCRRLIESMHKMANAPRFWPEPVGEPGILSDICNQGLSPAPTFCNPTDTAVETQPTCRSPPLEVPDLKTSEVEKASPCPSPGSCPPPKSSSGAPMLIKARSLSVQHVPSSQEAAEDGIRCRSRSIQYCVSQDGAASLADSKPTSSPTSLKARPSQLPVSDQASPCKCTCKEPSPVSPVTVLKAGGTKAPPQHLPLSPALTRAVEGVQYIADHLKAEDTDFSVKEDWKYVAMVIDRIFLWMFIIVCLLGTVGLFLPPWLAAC
Chain of Neuronal acetylcholine receptor; alpha4/beta2 (P12390 whole entry): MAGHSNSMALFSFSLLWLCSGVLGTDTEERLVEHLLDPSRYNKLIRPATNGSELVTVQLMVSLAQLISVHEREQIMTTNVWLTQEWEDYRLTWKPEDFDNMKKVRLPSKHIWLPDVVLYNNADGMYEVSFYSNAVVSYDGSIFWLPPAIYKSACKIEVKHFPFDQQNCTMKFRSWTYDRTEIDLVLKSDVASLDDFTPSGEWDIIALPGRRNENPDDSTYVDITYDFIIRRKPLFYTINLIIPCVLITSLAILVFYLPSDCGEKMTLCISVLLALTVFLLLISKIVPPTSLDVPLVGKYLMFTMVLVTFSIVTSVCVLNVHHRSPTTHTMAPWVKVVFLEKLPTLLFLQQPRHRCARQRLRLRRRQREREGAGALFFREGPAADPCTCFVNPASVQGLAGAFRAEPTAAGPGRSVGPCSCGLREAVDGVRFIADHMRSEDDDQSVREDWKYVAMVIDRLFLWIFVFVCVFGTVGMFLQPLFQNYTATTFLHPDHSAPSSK

As for `O=C(CCCCCN1CCOCC1)Nc1ccc(-c2cccnc2)cc1`, the inhibition constant (Ki) in assay [1], in assay [2] and in assay [3] was greater than 10 µM each time. The outcome in assay [4] was inactive. Moreover, the inhibition entry in assay [5] is “inactive”.

Regarding `O=C(CCCCN1CCOCC1)Nc1ccc(-c2cccnc2)cc1`, the inhibitory constant (Ki) (as a rule, a measure of affinity in units of concentration, obtained from inhibition or displacement) in assay [1] is greater than 10 µM; in assay [2], greater than 10 µM; in assay [3] it was 0.5 µM. In assay [6], this molecule returned an Activity of 11%. Moreover, the half-maximal effective concentration (EC50) – broadly, the concentration at which the effect is half-maximal – in assay [7] was 9.5 µM.

As to `O=C(CCN1CCOCC1)Nc1ccc(-c2cccnc2)cc1`, the inhibitory constant (Ki) in assay [1], in assay [2] and in assay [3] was greater than 10 µM in each case. Further, the result in assay [4] was inactive. Further, the inhibition result in assay [5] was “inactive”.

Regarding `O=C(CN1CCOCC1)Nc1ccc(-c2cccnc2)cc1`, the Ki in assay [1] is greater than 10 µM; in assay [2] it was greater than 10 µM; in assay [3] it was 3.9 µM. In addition, the result in assay [4] was inactive. Also, in assay [5], the inhibition entry was “inactive”.

With `O=C(CCCN1CCOCC1)Nc1ccc(-c2cccnc2)cc1`, the Ki in assay [1], in assay [2] and in assay [3] was greater than 10 µM throughout. For the same molecule, the outcome in assay [4] was inactive. Further, the inhibition result in assay [5] was “inactive”.
